In ChEMBL document CHEMBL1154252, “Nitric oxide scavenging lignans from Vitex negundo seeds” (J Nat Prod, 2009):
pIC50: −log10 of the molar value.

Tests used:
RAW264.7 [1] = experiment: Cytotoxicity against LPS-stimulated mouse RAW264.7 cells up to 1 uM after 24 hrs by MTT assay; format: cell-based; conditions: raw264.7, 24 h
Method in brief: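 After supernatant removal for Griess assay, LPS-treated RAW 264.7 cells given fresh medium with 2 mg/mL MTT. Incubated 3 h at 37 °C, 5% CO2. Formazan dissolved in DMSO and absorbance measured at 570 nm.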

RAW264.7 [2] = experiment: Antiinflammatory activity against mouse RAW264.7 cells assessed as inhibition of LPS-induced nitric oxide production at 1 uM after 24 hrs by Griess reagent method; format: functional; conditions: RAW264.7, 24 h
Method in brief: (§1)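 RAW 264.7 macrophages seeded at 10^5 cells/well, co-incubated with compound and LPS (1 µg/mL) for 24 h. Nitrite in supernatant measured by Griess reagent: supernatant mixed in turn with 1% sulfanilamide and 0.1% naphthylethylenediamine in 2.5% phosphoric acid, absorbance read at 548 nm. n = 4, mean ± SD; L-nitroarginine as positive control, LPS alone as negative control.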

RAW264.7 [3] = experiment: Antiinflammatory activity against mouse RAW264.7 cells assessed as inhibition of LPS-induced nitric oxide production after 24 hrs by Griess reagent method; format: functional, cell-based; conditions: RAW264.7, 24 h; method in brief: as §1

Row | pIC50 (RAW264.7 [3]) | Compound | Activity (RAW264.7 [1]) | inhibition at 1 µM (RAW264.7 [2]) [%]
1 | 5.45 | COc1cc([C@H]2c3cc(O)c(OC)cc3C=C(C=O)[C@@H]2CO)ccc1O | Non-toxic | 34.4
2 | 5.82 | COc1cc(-c2c3c(cc4cc(OC)c(O)cc24)C(=O)NC3)ccc1O [VITEDOAMINE A] | Non-toxic | 43.3
3 | 6.06 | COc1cc(-c2c3c(cc4cc(OC)c(O)cc24)CNC3=O)ccc1O [VITEDOAMINE B] | Non-toxic | 56.2
4 | 6.42 | COc1cc([C@H]2c3cc(O)c(O)cc3C=C(C=O)[C@@H]2CO)ccc1O [VITEXDOIN A] | Non-toxic | 67
5 | 6.70 | COc1cc(-c2cc(C=O)cc3ccc(O)c(OC)c23)ccc1O [VITEXDOIN B] | Non-toxic | 80.8
6 | 6.24 | COc1cc(-c2c(C=O)ccc3cc(OC)c(O)cc23)ccc1O [VITEXDOIN C] | Non-toxic | 61.7
7 | 6.89 | COc1cc(-c2c(C=O)c(O)cc3cc(OC)c(O)cc23)ccc1O [VITEXDOIN D] | Non-toxic | 91.1
8 | 6.82 | COc1cc(-c2cc(C=O)c(O)c3cc(OC)c(O)cc23)ccc1O [VITEXDOIN E] | Non-toxic | 84.2
9 | 6.30 | COc1cc(-c2cc(C=O)cc3cc(OC)c(O)cc23)ccc1O [VITROFOLAL E] |  | 63.2
10 | 6.96 | COc1cc(-c2c(O)c(C=O)cc3cc(OC)c(O)cc23)ccc1O [VITROFOLAL F] | Non-toxic | 95.8

Row | Compound | pIC50 (RAW264.7 [3]) | Activity (RAW264.7 [1]) | inhibition at 1 µM (RAW264.7 [2]) [%]
11 | N=C(NCCC[C@H](N)C(=O)O)N[N+](=O)[O-] [NITROARGININE] | 4.36 |  | 2.53
